RAD54 inh: inhibitors of human RAD54 branch migration, primary screen, biochemical, fluorescence, single point | DNA repair and recombination protein RAD54-like (Homo sapiens), Q92698 | RAD54 Holliday junction branch migration, FAM/BHQ fluorescence | inhibition, % at 10.4 µM | hit rate 0.14% among 360,000 | AID 602329, 2012;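 active = mean normalized replicate activity at least 40 and at least half of replicates scoring 40 or more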;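 note: 0% = median of neutral control wells and 100% = median of positive control wells; inhibitors cause a drop in the FAM fluorescence signal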
Ecoli rRNA inh: reduced GFP signal of wild-type E. coli, primary screen, bacterial rRNA inhibitor project, GFP/RFP fluorescence, OD600, single point. E. coli WT GFP vs humanized-ribosome RFP mutants, 24 h; stronger effect = lower value; DMSO median 0, no signal -100. GFP signal change (wild-type ribosome), % (no concentration beside the values). hit rate 1.6% among 350,000. AID 720706, 2013;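 active = significant combined selectivity score with lowered wild-type GFP, culture density cut under 30%, mutant RFP and density less affected; inactive = any of these conditions unmet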
PglD DTNB: C. jejuni PglD acetyltransferase inhibitors, primary screen, biochemical, DTNB colorimetric, single point; hit rate 0.098% among 360,000; purified PglD enzyme, DTNB colorimetric CoA detection; inhibition, % at 12.5 µM; in the data active = inhibition above about 16%, passing the limit was not always enough
RAD52 inh: RAD52 DNA annealing inhibitors, primary screen, biochemical, FRET, single point, set 2. DNA repair protein RAD52 homolog (Homo sapiens), P43351. recombinant RAD52 DNA annealing, FRET fluorescence. inhibition, % at 18.7 µM. hit rate 0.46% among 360,000;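 active = every replicate showing at least 50% inhibition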
Target sequence (P43351 whole entry, looked up): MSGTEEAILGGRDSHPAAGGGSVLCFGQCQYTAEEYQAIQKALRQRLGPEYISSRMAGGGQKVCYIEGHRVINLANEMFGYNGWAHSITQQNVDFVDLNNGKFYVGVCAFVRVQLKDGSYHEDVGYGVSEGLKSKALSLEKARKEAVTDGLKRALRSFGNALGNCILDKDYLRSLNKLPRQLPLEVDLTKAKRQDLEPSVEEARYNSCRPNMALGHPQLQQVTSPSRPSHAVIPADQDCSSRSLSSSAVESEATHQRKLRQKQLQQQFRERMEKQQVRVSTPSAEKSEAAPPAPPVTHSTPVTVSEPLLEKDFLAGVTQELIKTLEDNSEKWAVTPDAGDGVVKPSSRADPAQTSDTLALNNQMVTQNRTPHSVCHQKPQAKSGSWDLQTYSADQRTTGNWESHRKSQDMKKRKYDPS
Cneo AK release: Cryptococcus neoformans cell lysis inducers, primary screen, AK release luminescence, single concentration. C. neoformans lysis, adenylate kinase release luminescence, 4 h; normalised: neutral wells 0, clomiphene wells 100. hit rate 0.2% among 360,000. AID 651654, 2012. lysis activity, % at 15 µM;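 active = mean lysis activity across replicates of at least 80%, whatever share of replicates individually reach that level; inactive = mean lysis activity below 80%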
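Signal: Adenylate kinase release luminescence | Assay system: Log-phase Cryptococcus neoformans yeast cells | Input: Cells at 5 × 10^6 per mL | Buffer or medium: Fresh YPD growth medium | Compound: Single dose | Schedule: Static 4 h at 37 °C with compound, 1 h detection | Controls: Clomiphene | Read-out: Luminescence rise reflecting yeast cell lysis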
Active calls of the source: *; . = no result shown. Most compounds without a hit are left out; they make up all but 1.9% or so of the library.

SMILES | RAD54 inh | Ecoli rRNA inh | PglD DTNB | RAD52 inh | Cneo AK release
N#C/C(=C(/O)CCl)c1nc2ccccc2[nH]1 | . | -16.4* | . | -44.2 | .
C(=N\Nc1ccc2nncn2n1)/c1ccccn1 | 1.1 | -34.2* | 5.6 | -10.0 | 0.6
CN(C)CCN=Cc1c(O)n(Cc2ccccc2)c(=O)c2ccccc12 | 0.9 | -24.0* | 1.4 | 0.9 | -0.2
CN(C)CC(=O)N[C@@H]1CC[C@@H](CCNC(=O)Nc2ccc(C(F)(F)F)cc2)O[C@H]1CO | 6.6 | -59.3 | 0.2 | 24.4 | -7.7
COc1cc2c(cc1NC(=O)C(C)Sc1cccc[n+]1[O-])oc1ccccc12 (configuration not stated) | . | -32.7* | . | -1.5 | .
CO[C@H]1CN(C)C(=O)c2ccc(NC(=O)C3CCOCC3)cc2OC[C@H](C)NC[C@@H]1C | . | -0.4 | . | 9.8 | .
COc1ccccc1NC(=O)N[C@H]1CC[C@@H](CCn2cc(-c3ccccc3OC)nn2)O[C@H]1CO | 0.6 | . | 1.0 | 3.7 | 0.0
O=S(=O)(c1ccccc1)N1CCN=C1SCc1cccc(Cl)c1 | . | -22.6* | . | 5.0 | .
S=C(NCCc1ccccc1)NCc1cccc(Cl)c1 | 12.1 | -2.7 | -1.5 | -7.0 | 18.7
CCNC(=O)c1sc(=S)n(-c2ccc(C)cc2)c1N | 0.5 | . | -2.8 | . | 0.4
CCCNC(=O)N(C)C[C@@H]1Oc2ncc(-c3ccncc3)cc2C(=O)N([C@H](C)CO)C[C@H]1C | 2.7 | 0.2 | 1.5 | -9.5 | -2.2
COCC(=O)Nc1ccc2c(c1)OC[C@@H](C)N(C(=O)Nc1ccccc1F)C[C@@H](C)[C@H](OC)CN(C)C2=O | -0.1 | -2.0 | 3.3 | . | -2.7
CCCN1C[C@@H](C)[C@H](OC)CN(C)C(=O)c2cc(NC(=O)NC3CCCC3)ccc2OC[C@@H]1C | . | 2.4 | . | . | .
O=[N+]([O-])c1ccc(NN=C(C2CC2)C2CC2)c([N+](=O)[O-])c1 | -7.0 | -21.5* | -1.6 | -7.0 | 1.8
Cc1noc(C)c1S(=O)(=O)N(C)C[C@@H]1OCCCC[C@H](C)Oc2ccc(NC(=O)NC3CCCCC3)cc2C(=O)N([C@H](C)CO)C[C@H]1C | -1.5 | -0.9 | -0.3 | -52.5 | 1.4
Cn1c(-[n+]2c(-c3ccccc3)cc(-c3ccccc3)cc2-c2ccccc2)nc2c([N+](=O)[O-])cccc21 | 6.8 | -21.7* | 2.5 | -28.9 | 5.9
CC(=O)Nc1cccc2c1O[C@H](CN(C)C(=O)NC(C)C)[C@@H](C)CN(C)C2=O | . | -0.6 | . | . | .
C[C@@H]1CCCCO[C@H](CN(C)CC2CCCCC2)[C@H](C)CN([C@@H](C)CO)C(=O)c2cc(NC(=O)Nc3ccc(C(F)(F)F)cc3)ccc2O1 | 7.0 | -5.8 | 1.2 | -5.7 | 3.4
COC(=O)/C(C#N)=C/c1c[nH]c2ccccc12 | . | -22.1* | . | 2.3 | .
CCCC(=O)Nc1sc(Cc2ccccc2)c(C)c1C(N)=O | -6.5 | -23.6* | 3.6 | -23.7 | -1.8
CC1=CC(C)(C)N2C(=O)C(=O)c3cc(OC(=O)c4ccco4)cc1c32 | . | -23.4* | . | -2.3 | .
C=CCN(c1ccccc1OC)S(=O)(=O)c1cccc(C(=O)OCC(=O)c2c(N)n(C)c(=O)n(C)c2=O)c1 | 0.7 | -18.6* | -1.4 | -15.9 | -0.9
O=S(=O)(Cc1ccccc1Cl)N1CCN(Cc2ccc3c(c2)OCO3)CC1 | -8.9 | . | -2.7 | . | -0.7
CCOC(=O)c1sc(=S)n(C)c1NC(=O)c1ccc(OC)cc1 | 1.9 | -21.0* | 2.8 | -13.0 | 3.1
C=CCN(C(=O)c1csnn1)C(C(=O)NC1CCCC1)c1c(F)cccc1Cl (configuration not stated) | 18.6 | -20.9* | 1.5 | -8.9 | 2.3
CCOC(=O)c1c(C)n(C)c2cc(OCCN(CC)CC)ccc12 | 29.5 | . | -2.6 | . | 1.8
COc1ccc(NC(=O)O[C@@H](c2ccc(OC)c(O)c2)[C@H](CCO)OC)cc1 | 2.7 | . | 3.0 | 15.8 | -12.1
CC1=CC(C)(C)Nc2ccc(OC(=O)c3ccco3)cc21 | -3.2 | . | -4.0 | . | 2.9

Assay outcomes from PubChem BioAssay.
